# In ChEMBL document CHEMBL3272128, “Antileukemic activity of derivatives of 1-phenyl-2,5-dimethyl-3,4-bis(hydroxymethyl)pyrrole bis(N-methylcarbamate)” (J Med Chem, 1977):
# What was measured:
# [1] = tested on: Mus musculus; test: Toxicity in male CDF1 mouse allografted with mouse P388 cells assessed as survivors on day 5 at 25 mg/kg, ip using hydroxypropylcellulose suspension; type: organism-based; design: dose 25 mg/kg, route intraperitoneal; conditions: in vivo
# In short: (§1)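 Male CDF1 mice received an ip inoculation of P388 leukemia ascitic fluid. Dosing was ip in a hydroxypropylcellulose (Flucel) suspension, once daily for nine days, beginning 24 h after tumor implantation. Toxicity was scored as survivors recorded on the fifth day.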
# [2] = tested on: Mus musculus; test: Toxicity in male CDF1 mouse allografted with mouse P388 cells assessed as survivors on day 5 at 12.5 mg/kg, ip using hydroxypropylcellulose suspension; type: organism-based; design: dose 12.5 mg/kg, route intraperitoneal; conditions: in vivo; in short: as §1
# [3] = tested on: P388; test: Antileukemic activity against mouse P388 cells allografted in male CDF1 mouse assessed as change in body weight at 50 mg/kg, ip using hydroxypropylcellulose suspension total 9 daily doses started 24 hrs after tumor inoculation; type: functional; conditions: route intraperitoneal
# In short: (§2)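 Male CDF1 mice were inoculated ip with P388 ascitic fluid. Compound was given ip as a Flucel (hydroxypropylcellulose) suspension, nine daily doses from 24 h after inoculation. Animal weight difference (T − C, g) was recorded on the fifth day.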
# [4] = tested on: P388; test: Antileukemic activity against mouse P388 cells allografted in male CDF1 mouse assessed as change in body weight at 25 mg/kg, ip using hydroxypropylcellulose suspension total 9 daily doses started 24 hrs after tumor inoculation; type: functional; conditions: route intraperitoneal; in short: as §2
# [5] = tested on: P388; test: Antileukemic activity against mouse P388 cells allografted in male CDF1 mouse assessed as change in body weight at 12.5 mg/kg, ip using hydroxypropylcellulose suspension total 9 daily doses started 24 hrs after tumor inoculation; type: functional; conditions: route intraperitoneal; in short: as §2
# [6] = tested on: P388; test: Antileukemic activity against mouse P388 cells allografted in male CDF1 mouse assessed as tumor growth inhibition at 50 mg/kg, ip using hydroxypropylcellulose suspension total 9 daily doses started 24 hrs after tumor inoculation; type: functional; conditions: route intraperitoneal
# In short: (§3)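 Male CDF1 mice received P388 ascitic fluid ip, then ip doses in Flucel (hydroxypropylcellulose) suspension, nine daily, beginning 24 h after inoculation. Efficacy was median survival time as % T/C; values > 125 were considered significant.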
# [7] = tested on: P388; test: Antileukemic activity against mouse P388 cells allografted in male CDF1 mouse assessed as tumor growth inhibition at 25 mg/kg, ip using hydroxypropylcellulose suspension total 9 daily doses started 24 hrs after tumor inoculation; type: functional; conditions: route intraperitoneal; in short: as §3
# [8] = tested on: P388; test: Antileukemic activity against mouse P388 cells allografted in male CDF1 mouse assessed as tumor growth inhibition at 12.5 mg/kg, ip using hydroxypropylcellulose suspension total 9 daily doses started 24 hrs after tumor inoculation; type: functional; conditions: route intraperitoneal; in short: as §3
# [9] = tested on: P388; test: Antileukemic activity against mouse P388 cells allografted in male CDF1 mouse assessed as tumor growth inhibition at 50 mg/kg, ip using saline as vehicle total 9 daily doses started 24 hrs after tumor inoculation; type: functional; conditions: route intraperitoneal
# In short: (§4)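 P388 ascitic fluid was given ip to male CDF1 mice. Treatment was ip in saline, nine daily doses from 24 h post-inoculation. Median survival time was expressed as % T/C, and % T/C > 125 was considered significant.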
# [10] = tested on: P388; test: Antileukemic activity against mouse P388 cells allografted in male CDF1 mouse assessed as tumor growth inhibition at 25 mg/kg, ip using saline as vehicle total 9 daily doses started 24 hrs after tumor inoculation; type: functional; conditions: route intraperitoneal; in short: as §4
# [11] = tested on: P388; test: Antileukemic activity against mouse P388 cells allografted in male CDF1 mouse assessed as tumor growth inhibition at 12.5 mg/kg, ip using saline as vehicle total 9 daily doses started 24 hrs after tumor inoculation; type: functional; conditions: route intraperitoneal; in short: as §4
# [12] = tested on: Mus musculus; test: Toxicity in male CDF1 mouse allografted with mouse P388 cells assessed as survivors on day 5 at 25 mg/kg, ip using saline as vehicle; type: organism-based; design: dose 25 mg/kg, route intraperitoneal; conditions: in vivo
# In short: (§5)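 P388 leukemia ascitic fluid was implanted ip into male CDF1 mice. Compound was given ip in saline vehicle as nine daily doses, starting 24 h post-inoculation. Survivor counts were taken on day 5.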
# [13] = tested on: Mus musculus; test: Toxicity in male CDF1 mouse allografted with mouse P388 cells assessed as survivors on day 5 at 12.5 mg/kg, ip using saline as vehicle; type: organism-based; design: dose 12.5 mg/kg, route intraperitoneal; conditions: in vivo; in short: as §5
# [14] = tested on: P388; test: Antileukemic activity against mouse P388 cells allografted in male CDF1 mouse assessed as change in body weight at 50 mg/kg, ip using saline as vehicle total 9 daily doses started 24 hrs after tumor inoculation; type: functional; conditions: route intraperitoneal
# In short: (§6)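 In male CDF1 mice bearing ip-inoculated P388 ascitic fluid, drug was given ip in saline vehicle, once daily for nine doses starting 24 h after inoculation. Body weight difference, treated minus control (g), was recorded on day 5.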
# [15] = tested on: P388; test: Antileukemic activity against mouse P388 cells allografted in male CDF1 mouse assessed as change in body weight at 25 mg/kg, ip using saline as vehicle total 9 daily doses started 24 hrs after tumor inoculation; type: functional; conditions: route intraperitoneal; in short: as §6
# [16] = tested on: P388; test: Antileukemic activity against mouse P388 cells allografted in male CDF1 mouse assessed as change in body weight at 12.5 mg/kg, ip using saline as vehicle total 9 daily doses started 24 hrs after tumor inoculation; type: functional; conditions: route intraperitoneal; in short: as §6
# [17] = tested on: Mus musculus; test: Toxicity in male CDF1 mouse allografted with mouse P388 cells assessed as survivors on day 5 at 50 mg/kg, ip using hydroxypropylcellulose suspension; type: organism-based; design: dose 50 mg/kg, route intraperitoneal; conditions: in vivo; in short: as §1
# [18] = tested on: P388; test: Antileukemic activity against mouse P388 cells allografted in female CDF1 mouse assessed as tumor growth inhibition at 100 mg/kg, ip using hydroxypropylcellulose suspension total 9 daily doses started 24 hrs after tumor inoculation; type: functional; conditions: route intraperitoneal
# In short: (§7)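 P388 ascitic fluid was inoculated ip into female CDF1 mice. Dosing was ip in a Flucel (hydroxypropylcellulose) suspension, given daily for nine doses beginning 24 h post-inoculation. Activity was median survival time expressed as % T/C, with % T/C > 125 taken as significant.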
# [19] = tested on: P388; test: Antileukemic activity against mouse P388 cells allografted in female CDF1 mouse assessed as tumor growth inhibition at 50 mg/kg, ip using hydroxypropylcellulose suspension total 9 daily doses started 24 hrs after tumor inoculation; type: functional; conditions: route intraperitoneal; in short: as §7
# [20] = tested on: P388; test: Antileukemic activity against mouse P388 cells allografted in female CDF1 mouse assessed as tumor growth inhibition at 25 mg/kg, ip using hydroxypropylcellulose suspension total 9 daily doses started 24 hrs after tumor inoculation; type: functional; conditions: route intraperitoneal; in short: as §7
# [21] = tested on: P388; test: Antileukemic activity against mouse P388 cells allografted in female CDF1 mouse assessed as change in body weight at 6.25 mg/kg, ip using hydroxypropylcellulose suspension total 9 daily doses started 24 hrs after tumor inoculation; type: functional; conditions: route intraperitoneal
# In short: (§8)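 Female CDF1 mice got P388 ascitic fluid ip. Test agent was given ip as a Flucel (hydroxypropylcellulose) suspension, nine daily doses starting 24 h after tumor inoculation. Read-out was the treated minus control animal weight difference (T − C, g), recorded on day 5.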
# [22] = tested on: Mus musculus; test: Toxicity in female CDF1 mouse allografted with mouse P388 cells assessed as survivors on day 5 at 200 mg/kg, ip using hydroxypropylcellulose suspension; type: organism-based; design: dose 200 mg/kg, route intraperitoneal; conditions: in vivo
# In short: (§9)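 Female CDF1 mice were inoculated ip with P388 leukemia ascitic fluid. Test agent was suspended in hydroxypropylcellulose (Flucel) and given ip as nine daily doses, starting 24 h after tumor inoculation. Survivors were counted on day 5 as the toxicity read-out.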
# [23] = tested on: Mus musculus; test: Toxicity in female CDF1 mouse allografted with mouse P388 cells assessed as survivors on day 5 at 50 mg/kg, ip using hydroxypropylcellulose suspension; type: organism-based; design: dose 50 mg/kg, route intraperitoneal; conditions: in vivo; in short: as §9
# [24] = tested on: Mus musculus; test: Toxicity in female CDF1 mouse allografted with mouse P388 cells assessed as survivors on day 5 at 25 mg/kg, ip using hydroxypropylcellulose suspension; type: organism-based; design: dose 25 mg/kg, route intraperitoneal; conditions: in vivo; in short: as §9
# [25] = tested on: P388; test: Antileukemic activity against mouse P388 cells allografted in female CDF1 mouse assessed as change in body weight at 200 mg/kg, ip using hydroxypropylcellulose suspension total 9 daily doses started 24 hrs after tumor inoculation; type: functional; conditions: route intraperitoneal; in short: as §8
# [26] = tested on: P388; test: Antileukemic activity against mouse P388 cells allografted in female CDF1 mouse assessed as change in body weight at 100 mg/kg, ip using hydroxypropylcellulose suspension total 9 daily doses started 24 hrs after tumor inoculation; type: functional; conditions: route intraperitoneal; in short: as §8
# [27] = tested on: P388; test: Antileukemic activity against mouse P388 cells allografted in female CDF1 mouse assessed as change in body weight at 50 mg/kg, ip using hydroxypropylcellulose suspension total 9 daily doses started 24 hrs after tumor inoculation; type: functional; conditions: route intraperitoneal; in short: as §8
# [28] = tested on: P388; test: Antileukemic activity against mouse P388 cells allografted in female CDF1 mouse assessed as change in body weight at 25 mg/kg, ip using hydroxypropylcellulose suspension total 9 daily doses started 24 hrs after tumor inoculation; type: functional; conditions: route intraperitoneal; in short: as §8
# [29] = tested on: P388; test: Antileukemic activity against mouse P388 cells allografted in female CDF1 mouse assessed as tumor growth inhibition at 200 mg/kg, ip using hydroxypropylcellulose suspension total 9 daily doses started 24 hrs after tumor inoculation; type: functional; conditions: route intraperitoneal; in short: as §7
# [30] = tested on: Mus musculus; test: Toxicity in male CDF1 mouse allografted with mouse P388 cells assessed as survivors on day 5 at 50 mg/kg, ip using saline as vehicle; type: organism-based; design: dose 50 mg/kg, route intraperitoneal; conditions: in vivo; in short: as §5
Compound,Activity [1],Activity [2],Activity [3] [g],Activity [4] [g],Activity [5] [g],T/C [6] [%],T/C [7] [%],T/C [8] [%],other results
CCCCc1ccc(-n2c(C)c(COC(=O)NC)c(COC(=O)NC)c2C)cc1,Non-toxic,Non-toxic,-4.9,-4.1,-3.1,65,152,190,–
CNC(=O)OCc1c(COC(=O)NC)c(C)n(-c2ccc3c(c2)OCO3)c1C,Non-toxic,Non-toxic,-3.4,-1.6,-1.1,<50,146,132,–
CNC(=O)OCc1c(COC(=O)NC)c(C)n(-c2ccc(Cl)cc2)c1C,–,–,–,–,–,–,–,–,T/C [9]: 80%; T/C [10]: 142%; T/C [11]: 145%; Activity [12]: Non-toxic; Activity [13]: Non-toxic; Activity [14]: -2.9 g; Activity [15]: -3.8 g; Activity [16]: -1.3 g
CNC(=O)OCc1c(COC(=O)NC)c(C)n(-c2ccc(Br)cc2)c1C,Non-toxic,Non-toxic,-4.9,-3.9,-2,88,142,152,–
CCOc1ccc(-n2c(C)c(COC(=O)NC)c(COC(=O)NC)c2C)cc1,Non-toxic,Non-toxic,-3.8,-3.4,-3,90,150,152,–
CNC(=O)OCc1c(COC(=O)NC)c(C)n(-c2ccc(OC)cc2)c1C,Non-toxic,Non-toxic,-0.5,-2.4,-2.6,171,142,152,Activity [17]: Non-toxic
CNC(=O)OCc1c(COC(=O)NC)c(C)n(-c2ccc(F)cc2)c1C,Non-toxic,Non-toxic,-2.6,-2.1,-2.6,133,155,142,Activity [17]: Non-toxic
CNC(=O)OCc1c(COC(=O)NC)c(C)n(-c2ccccc2)c1C,Non-toxic,–,–,-1.7,-1.3,–,148,145,T/C [18]: <50%; T/C [19]: <50%; T/C [20]: 127%; Activity [21]: -2.1 g; Activity [22]: Toxic; Activity [23]: Non-toxic; Activity [24]: Non-toxic; Activity [25]: -1.5 g; Activity [26]: -2.1 g; Activity [27]: -2 g; Activity [28]: -1.6 g; T/C [29]: <50%
CNC(=O)OCc1c(COC(=O)NC)c(C)n(-c2ccc(Cl)c(Cl)c2)c1C,–,–,–,–,–,–,–,–,T/C [9]: 84%; T/C [10]: 148%; T/C [11]: 160%; Activity [30]: Non-toxic; Activity [12]: Non-toxic; Activity [13]: Non-toxic; Activity [14]: -2.6 g; Activity [15]: -2.9 g; Activity [16]: -1.5 g
COc1ccc(-n2c(C)c(COC(C)=O)c(COC(C)=O)c2C)cc1,Non-toxic,Non-toxic,-3.2,-3.8,-1.6,75,95,157,–
CNC(=O)OCc1c(COC(=O)NC)c(C)n(-c2ccc(C)cc2)c1C,Non-toxic,Non-toxic,-2.6,-2.3,-2.5,133,136,142,Activity [17]: Non-toxic
